pIC50: −log10 of the molar value.
Assays:
[1] = target: Aldo-keto reductase family 1 member A1 (Rattus norvegicus, UniProt P51635); assay: In vitro inhibitory activity against L-Hexonate Dehydrogenase (L-HDH) from rat kidney (RK)
[2] = target: Aldo-keto reductase family 1 member B1 (Rattus norvegicus, UniProt P07943); assay: In vitro inhibition of Aldose reductase (AR) from rat lens (RL)
Method in brief: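 Unfractionated rat lens supernatant (50–100 μg protein) run in the reverse direction: 50 mmol/L potassium phosphate pH 7.5, 12 mmol/L benzyl alcohol, 12 μmol/L oxidized 3-acetylpyridine adenine dinucleotide phosphate, room temperature. Reduced analogue formation followed fluorometrically at 365/480 nm. Same enzyme activity used for all inhibitors. IC50 from linear regression over the linear part of the dose–response curve.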

[3] = target: Aldo-keto reductase family 1 member B1 (Rattus norvegicus) (UniProt P07943); assay: Selectivity as ratio of IC50 for rat lens and kidney […]

Aldo-keto reductase family 1 member A1, sequence (P51635 whole entry, looked up): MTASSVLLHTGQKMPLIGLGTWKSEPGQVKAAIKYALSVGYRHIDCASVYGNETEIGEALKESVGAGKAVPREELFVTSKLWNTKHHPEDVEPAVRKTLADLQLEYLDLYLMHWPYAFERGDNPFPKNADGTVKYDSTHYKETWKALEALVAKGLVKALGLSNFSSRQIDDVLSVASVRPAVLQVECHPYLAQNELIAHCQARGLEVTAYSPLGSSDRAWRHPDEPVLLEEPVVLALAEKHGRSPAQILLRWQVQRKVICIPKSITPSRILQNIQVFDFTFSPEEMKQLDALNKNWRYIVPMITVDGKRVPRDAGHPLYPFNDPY

| Compound | pIC50 [1] | pIC50 [2] | Selectivity quotient [3] |
| --- | --- | --- | --- |
| O=C1CC2(C(=O)N1)c1cc(F)ccc1-c1ccc(F)cc12 | 8.05 | 8.30 | 0.56 |
| O=C1CC2(c3ccccc3-c3ccccc32)S(=O)(=O)N1 | 5.76 | 5.72 | 1.09 |
| O=C1CC2(c3ccccc3-c3ccc(F)cc32)S(=O)(=O)N1 (centres undefined) | 6.82 | 6.77 | 1.12 |
| O=C1NS(=O)(=O)CC12c1ccccc1-c1ccc(F)cc12 (centres undefined) | 5.68 | < 2.00 | > 5000 |
| O=C1NC(=O)C2(N1)c1cc(F)ccc1-c1ccc(F)cc12 | 8.30 | 8.05 | 1.8 |
| O=C1NS(=O)(=O)CC12c1ccccc1-c1ccccc12 | 5.35 | < 2.00 | > 2000 |
| COc1ccc2c(C(=S)N(C)CC(=O)O)cccc2c1C(F)(F)F [TOLRESTAT] | – | 8.70 | – |

Further compounds by rising pIC50 [2], results first:

| pIC50 [1] | pIC50 [2] | Selectivity quotient [3] | Compound |
| --- | --- | --- | --- |
| 5.43 | 2.21 | 1640 | O=C1NS(=O)(=O)CC12c1cc(F)ccc1-c1ccc(F)cc12 |
| 5.45 | 2.63 | 675 | O=C1NS(=O)(=O)CC12c1ccccc1-c1ccc(Cl)cc12 (centres undefined) |
| 6.98 | 6.63 | 2.22 | O=C1CC2(c3ccccc3-c3ccc(Cl)cc32)S(=O)(=O)N1 (centres undefined) |
| 5.62 | 7.70 | 0.008 | O=C(O)Cc1nn(Cc2ccc(Br)cc2F)c(=O)c2ccccc12 [PONALRESTAT] |
| 7.57 | 7.74 | 0.68 | O=C1CC2(c3cc(F)ccc3-c3ccc(F)cc32)S(=O)(=O)N1 |
